PGC1a acetyl inh – modulators of PGC1a acetylation. inhibition, % at 15.6 µM. hit rate 0.17% among 350,000. AID 651687. U2OS PGC1a acetylation, AlphaScreen anti-acetyl-lysine; with virally co-expressed GCN5 acetyltransferase;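 active means every replicate shows inhibition of at least 40%; inconclusive means mean inhibition at least 40% but some replicate below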;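 further: 0% = neutral control wells and 100% = positive control wells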
EWS-Fli inh – EWS/Fli transcriptional activity inhibition. hit rate 0.67% among 350,000. A673 NR0B1-luciferase reporter, viability-normalised. inhibition, % at 12.6 µM;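 active means mean inhibition of at least 50% after viability correction, with every replicate also passing that limit; inconclusive means mean reaches 50% but only one of two replicates passes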;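 further: firefly luciferase signal divided by Alamar Blue viability fluorescence both relative to DMSO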
Env fusion inh – inhibitors of HIV Env-mediated cell fusion; HeLa-JRFL Env/CEM21 cell fusion, luciferase; inhibition, % at 12.3 µM; hit rate 1.1% among 360,000; AID 651610;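 active means mean replicate inhibition score of at least 50 and every replicate individually at or above 50; inconclusive means only one of the two criteria met; inactive means mean below 50 and not all replicates reaching 50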;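 further: 0% = plate neutral controls and 100% = maraviroc near 300 nM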
FGF22 binding – binders of recombinant human FGF22 by thermal shift; Q9HCT0; SYPRO orange fluorescence; percent of sucrose octasulfate shift, DMSO zero; activity (Tm shift, normalised), % at 9.99 µM; hit rate 1.5% among 340,000; AID 651658;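 active means mean Tm shift, scaled 0 neutral to 100 positive control, at about 1.3% or above, every replicate too, limit read from the data; inconclusive means no clear call, values can overlap the other calls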
Target sequence (Q9HCT0 whole entry, looked up): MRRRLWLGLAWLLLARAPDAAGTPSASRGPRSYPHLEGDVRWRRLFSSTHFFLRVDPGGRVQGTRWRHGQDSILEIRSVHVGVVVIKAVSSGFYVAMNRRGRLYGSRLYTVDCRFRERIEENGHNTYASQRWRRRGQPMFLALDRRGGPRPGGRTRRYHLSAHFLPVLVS
FN deposition inh – fibronectin deposition inhibition | AH1F fibroblasts, Alexa488-fibronectin deposition fluorescence, overnight | inhibition, % at 12.6 µM | hit rate 0.086% among 350,000;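 active means mean inhibition across replicates of 30% or more, regardless of how many single replicates reach that level; inconclusive means mean under 30% yet at least half of replicates reach 30%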;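 further: positive control wells lacked labelled fibronectin entirely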
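Measured by – fluorescence 485/525 nm · System – AH1F fibroblast monolayer, labelled fibronectin deposition · Amount – 10000 cells per well · Buffer or medium – serum-reduced DMEM (2% serum) · Doses – single dose, pinned · Also added – fluorescent fibronectin at 24 nM final · Schedule – 1 h cell attachment, overnight exposure to compound and label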
PAX8 inh HTS – inhibitors of PAX8 transcriptional activity in RMG-I cells; AID 652154; hit rate 1.2% among 360,000; inhibition, % at 12.6 µM; RMG-I TPO-luciferase reporter, SteadyGlo, 24 h;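 active means mean replicate inhibition at least 60% with every replicate also reaching 60%; inconclusive means only one of the two criteria is met; inactive means mean below 60% and not all replicates reaching 60%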;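 further: luciferase light reporting Pax8 driven TPO promoter activity; plate controls were median of neutral control wells for no effect and mitoxantrone controls for full effect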
DNA binder FP – binds DNA displacing acridine orange; salmon sperm DNA acridine orange fluorescence polarization; shares compounds with EWS-Fli inh; hit rate 2% among 640; AC35, µM (top dose mostly 68 µM), without a hit: top-dose activity change, negative = DNA binding;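 active means fitted curve reaches a 35% signal fall AC35 below twice the sample's top valid tested dose, actives reach about 48 µM in these data; inactive means the rest, including activity in the rising direction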;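 further: lower polarization ratio signals compound binding to DNA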
* hit, by the source's call; ? = inconclusive; . = not tested or not shown; [ ] = dose if it differs, or a comment. Most compounds without a hit are left out; they make up all but 3.1% or so of the library.

SMILES	PGC1a acetyl inh	EWS-Fli inh	Env fusion inh	FGF22 binding	FN deposition inh	PAX8 inh HTS	DNA binder FP
N#C[C@@H]1[C@H](c2ccccc2C2=CCCCC2)[C@H](CO)N1S(=O)(=O)c1cccc(F)c1	-30	-11	.	-1	-7	.	.
COc1ccc(C(=O)NCCNc2nc3cc(C)cc(C)c3cc2C#N)c(OC)c1	.	67*	-37	0	2	9	-10%
Cc1cc(C)c(S(=O)(=O)Nc2ccccn2)c(C)c1	-18	16	7	0	2	-18	.
CCOc1ccc(NC(=O)C(=O)N/N=C\c2ccc(CNS(=O)(=O)c3ccccc3)o2)cc1	3	86*	0	0	.	-15	9%
COc1ccccc1-c1cn(CC[C@H]2CC[C@@H](NC(=O)C3CCCC3)[C@@H](CO)O2)nn1	-6	57*	.	.	-2	.	-16%
COc1cc(OC)c2c(C)cc(=O)oc2c1	0	.	.	.	.	.	.
COc1ccc(N=C2C(=O)Nc3ccc(C)c(Br)c32)cc1	0	70*	-152	0	4	0	-8%
COc1ccc(NC(=O)c2cc3ccccc3oc2=O)cc1	.	76*	-130	0	13	-8	-11%
C[C@H](CO)N1C[C@H](C)[C@H](CN(C)Cc2ccc(C(=O)Nc3ccccc3N)cc2)Oc2ccc(N(C)C)cc2CC1=O	37	67*	-154[16.7 µM]	-1	-3	32	1%
Cc1noc(C)c1S(=O)(=O)Nc1ccc2c(c1)C(=O)N([C@H](C)CO)C[C@H](C)[C@H](CN(C)C(=O)c1ccccc1)OCCCC[C@@H](C)O2	-10	8	3[16.7 µM]	.	-10	-6	.
COc1ccc(CN(C(=O)CSc2nnc(-c3ccc(F)cc3)o2)c2ccc(F)cc2)cc1	12	6	.	0	.	.	.
COCC#Cc1ccc2c(c1)O[C@@H](CN(C)S(=O)(=O)c1ccc(C)cc1)[C@H](C)CN([C@@H](C)CO)S2(=O)=O	-8	27	24[16.7 µM]	-1	11	.	.
O=c1cc(-c2ccccc2)oc2ccc3ccccc3c12	-1	81*	-20	0	-6	91*	13%
C[C@@H]1CN([C@@H](C)CO)C(=O)c2cc(NC(=O)CCC(F)(F)F)ccc2O[C@@H](C)CCCCO[C@H]1CN(C)S(=O)(=O)c1ccc(F)cc1	-5	-9	-17[16.7 µM]	0	-12	-9	.
CC(C)(C)c1ccc(Cn2c(=O)cnc3ccccc32)cc1	-6	78*	39	0	-2	27	-13%
CC(=NNc1ccc2ccccc2n1)c1ccccn1	.	85*	110*	0	-8	114*	8%
CC(C)C#Cc1cnc2c(c1)C(=O)N([C@@H](C)CO)C[C@H](C)[C@H](CN(C)C(=O)Cc1ccccn1)O2	-15	-7	1[16.7 µM]	0	-12	-7	.
CCS(=O)(=O)N1Cc2ccccc2CC1C(=O)Nc1nnc(SCc2ccc(C#N)cc2)s1 (stereo unspecified)	.	66*	-10	0	.	-11	-1%
C[C@@H]1CN([C@@H](C)CO)C(=O)c2cccc(NC(=O)CCCCCC(=O)Nc3ccccc3N)c2O[C@@H]1CN(C)C(=O)Nc1ccc2c(c1)OCO2	-3	-4	.	0	-14	0	.
COc1ccc2c3c(n(C)c2c1)[C@H](CO)N(C)CC31CCN(C(=O)NC(C)C)CC1	1	31	.	.	6	-10	.
Nc1nc(=S)c2ncn([C@@H]3O[C@H](CO)[C@@H](O)[C@H]3O)c2[nH]1	6	53*	38	0	4	97*	-13%
COC(=O)C[C@@H]1CC[C@H]2[C@H](COc3ccc(NC(=O)Nc4ccc(C#N)cc4)cc3C(=O)N2C)O1	8	87*	18[16.7 µM]	0	-13	-2	5%
CCNC(=O)c1cccc(S(=O)(=O)N2CCCCCC2)c1	.	67*	19	0	.	-12	-20%
COc1ccc(C(=O)OCC(=O)Nc2ccc(Cl)c(C(F)(F)F)c2)c(OC)c1OC	.	73*	8	0	.	-7	6%
COc1ccc(S(=O)(=O)Nc2cccc3c2O[C@H](CN(C)Cc2ccc(C(=O)Nc4ccccc4N)cc2)[C@H](C)CN([C@@H](C)CO)C3=O)cc1	13	57*	.	-1	.	.	-10%[56 µM]
COc1ccccc1C(=O)Nc1ccc2c(c1)C(=O)N(C)C[C@@H](OC)[C@H](C)CN(CC1CC1)[C@H](C)CO2	-5	2	18[16.7 µM]	.	20	10	.

Bioassay records (PubChem BioAssay)
